Reference: paper PMC5551971 (ACS chemical biology, 2017)
Entries after “also recorded” stand apart in the source; their conditions may differ.

Key:
[1] = tested on: H322, A427, H1155 and H1648 NSCLC cells; assay: Cell viability of NSCLC cell lines, 72 h treatment; format: cell-based; conditions: several NSCLC cell lines, single agent
PLK1 [2] = molecular target: T1, PLK1 (Homo sapiens, UniProt P53350); assay: In vitro kinase assay; format: biochemical
H322 cells [3] = assay: Immunoblot analysis of γH2AX; format: cell-based; conditions: 4 h; for induction of DNA damage (γH2AX): parental H322 and cWEE1 control cells, AZD1775 1 μM or cisplatin 17 μM
Procedure, shortened: (§1)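 H322 cells and H322-derived CRISPR-Cas9 clones were used: WEE1 knockouts made by targeting the exon 1/intron 1 splice site, plus a control clone with WEE1 intact. Cells were exposed for 4 h to 1 μM test compound or to cisplatin (14 μM in the H322/H1648 comparison; 17 μM in the parental/clone comparison). γH2AX and total H2AX were detected by immunoblot, tracking the ~16 kDa and mono-ubiquitinated ~25 kDa γH2AX bands.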

H322 cells [4] = assay: Immunoblot analysis of PARP1 and caspase 3 cleavage; format: cell-based
[5] = tested on: cWEE1-KO[18] and cWEE1-KO[19] H322 WEE1 knockout clones; assay: CellTiterGlo viability of H322 WEE1 CRISPR-Cas9 knockout clones; format: cell-based; conditions: 72 h
LYN = LYN (Homo sapiens, UniProt P07948); assay: In vitro kinase assay panel; format: biochemical; conditions: 100 nM or 1000 nM AZD1775
Sequence of LYN (P07948 whole entry): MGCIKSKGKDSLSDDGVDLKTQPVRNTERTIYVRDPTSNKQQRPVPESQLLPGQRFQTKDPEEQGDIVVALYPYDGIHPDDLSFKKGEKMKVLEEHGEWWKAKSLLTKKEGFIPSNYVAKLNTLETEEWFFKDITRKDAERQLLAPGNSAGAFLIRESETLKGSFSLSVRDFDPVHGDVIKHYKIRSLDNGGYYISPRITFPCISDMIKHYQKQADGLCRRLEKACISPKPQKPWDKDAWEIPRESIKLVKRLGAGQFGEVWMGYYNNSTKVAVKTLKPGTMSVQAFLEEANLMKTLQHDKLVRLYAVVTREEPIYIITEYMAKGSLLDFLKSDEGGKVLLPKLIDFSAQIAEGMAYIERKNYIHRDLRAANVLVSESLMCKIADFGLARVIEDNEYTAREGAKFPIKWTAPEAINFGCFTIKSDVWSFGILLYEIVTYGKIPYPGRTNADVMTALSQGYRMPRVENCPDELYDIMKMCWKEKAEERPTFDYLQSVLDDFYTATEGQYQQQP

SRC = SRC (Homo sapiens, UniProt P12931); assay: In vitro kinase assay panel; format: biochemical; conditions: 100 nM or 1000 nM AZD1775
Sequence of SRC (P12931 whole entry): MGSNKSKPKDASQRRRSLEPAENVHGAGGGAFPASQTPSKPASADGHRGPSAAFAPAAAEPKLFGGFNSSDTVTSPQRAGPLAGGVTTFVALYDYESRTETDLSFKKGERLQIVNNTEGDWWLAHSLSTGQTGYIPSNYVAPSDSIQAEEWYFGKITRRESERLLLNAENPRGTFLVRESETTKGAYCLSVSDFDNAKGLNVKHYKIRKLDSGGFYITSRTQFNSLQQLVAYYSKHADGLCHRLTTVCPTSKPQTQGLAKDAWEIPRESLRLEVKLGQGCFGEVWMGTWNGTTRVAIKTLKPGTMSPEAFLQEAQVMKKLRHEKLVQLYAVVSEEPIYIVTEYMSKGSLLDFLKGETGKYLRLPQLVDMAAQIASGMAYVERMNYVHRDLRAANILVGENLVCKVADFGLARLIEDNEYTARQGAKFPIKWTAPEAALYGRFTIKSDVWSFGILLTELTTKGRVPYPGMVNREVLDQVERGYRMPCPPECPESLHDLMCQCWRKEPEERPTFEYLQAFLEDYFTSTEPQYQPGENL

PLK1 [6] = molecular target: T1, PLK1; assay: In vitro kinase assay panel; format: biochemical; conditions: 100 nM or 1000 nM AZD1775
PLK1 [7] = molecular target: T1, PLK1; assay: i-AZD1775 affinity pulldown with AZD1775 competition, PLK1 immunoblot; format: binding; conditions: H322 whole cell lysates, 20 μM free AZD1775
[8] = tested on: cWEE1-KO[18] and cWEE1-KO[19] H322 WEE1 knockout clones; assay: Immunoblot analysis of γH2AX in WEE1 CRISPR-Cas9 knockout clones; format: cell-based; conditions: 4 h, 1 μM AZD1775
Procedure, shortened: as §1

T1 sequence (P53350 whole entry): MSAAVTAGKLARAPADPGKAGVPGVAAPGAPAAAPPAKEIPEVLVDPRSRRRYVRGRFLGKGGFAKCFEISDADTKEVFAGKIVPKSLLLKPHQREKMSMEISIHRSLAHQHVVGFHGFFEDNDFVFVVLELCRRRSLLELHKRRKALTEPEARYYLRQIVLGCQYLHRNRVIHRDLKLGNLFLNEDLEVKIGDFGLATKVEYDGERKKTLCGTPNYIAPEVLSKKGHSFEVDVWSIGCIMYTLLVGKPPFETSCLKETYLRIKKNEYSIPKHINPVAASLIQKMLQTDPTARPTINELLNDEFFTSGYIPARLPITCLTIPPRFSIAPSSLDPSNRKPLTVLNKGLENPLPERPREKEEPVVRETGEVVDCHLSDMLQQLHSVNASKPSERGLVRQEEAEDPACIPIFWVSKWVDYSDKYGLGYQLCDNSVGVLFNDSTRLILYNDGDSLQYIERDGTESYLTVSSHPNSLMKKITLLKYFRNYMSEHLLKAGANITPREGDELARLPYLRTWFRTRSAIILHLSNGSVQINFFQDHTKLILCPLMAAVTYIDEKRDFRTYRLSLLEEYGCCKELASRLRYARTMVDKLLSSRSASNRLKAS

Row | IC50 (PLK1 [2]) [nM] | LYN inhibition (LYN) | SRC inhibition (SRC) | PLK1 inhibition (PLK1 [6]) | PLK1 enrichment in i-AZD1775 pulldown on competition with AZD1775 (PLK1 [7]) | Compound | inhibition of viability, potency [1] | phosphorylation of Serine 139 in histone H2AX (γH2AX) (H322 cells [3]; H322 cells, 1 μM AZD1775) | induction of DNA damage (γH2AX) (H322 cells [3]) | PARP1 and caspase-3 cleavage (apoptosis induction) (H322 cells [4]; H322 versus H1648 cells, 48 h) | sensitivity of WEE1-reconstituted clone cWEE1-KO[18](RC9) [5] | γH2AX in WEE1 knockout clones [8] | apoptosis by PARP1 and caspase 3 cleavage (H322 cells [4]; H322 cells, 0.03 μM BI-2536 compared with 1 μM AZD1775)
1 | 22 to 34 | potent AZD1775 targets | potent AZD1775 targets | potent AZD1775 targets | completely abrogated its enrichment | C=CCn1c(=O)c2cnc(Nc3ccc(N4CCN(C)CC4)cc3)nc2n1-c1cccc(C(C)(C)O)n1 [AZD1775] | sub- to low micromolar potency | potently increased | can induce DNA damage | markedly more pronounced in H322 cells than in H1648 | completely reversed the sensitizing effect | further increased γH2AX | –
2 | – | – | – | – | – | CC[C@@H]1C(=O)N(C)c2cnc(Nc3ccc(C(=O)NC4CCN(C)CC4)cc3OC)nc2N1C1CCCC1 [BI-2536] | – | – | – | – | – | – | strongly induced apoptosis; also recorded: higher degree of apoptosis than 1 μM AZD1775
3 | – | – | – | – | – | N.N.[Cl][Pt][Cl] [cisplatin] | – | – | can induce DNA damage | – | – | – | –
